Our source for the Activity, IC50 and inhibition values is ChEMBL document CHEMBL2062417, “Biotinylated quercetin as an intrinsic photoaffinity proteomics probe for the identification of quercetin target proteins” (Bioorg Med Chem, 2011).

The target in experiment [1] is Casein kinase II subunit beta (Homo sapiens) (UniProt P67870). Description: Binding affinity to CK2beta at 150 uM followed by UV irradiation for 30 mins with Wood's glass filtered medium pressure mercury arc light by SDS-PAGE based pull down assay. In a few lines: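 CK2 (17.5–70 nM) was mixed with 150 μM BioQ in 400 μL 10 mM PBS pH 7.2 with protease inhibitors, with or without 10 mM MgCl2 and 2 μM ATP. Samples were irradiated 30 min on ice (320–400 nm, peak 365 nm) or left unirradiated. Capture was on streptavidin agarose for 1 h, with washes in lysis buffer or 2% SDS Tris buffer, then boiling, SDS-PAGE and silver staining.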
Chain of Casein kinase II subunit beta (Homo sapiens) (P67870 whole entry): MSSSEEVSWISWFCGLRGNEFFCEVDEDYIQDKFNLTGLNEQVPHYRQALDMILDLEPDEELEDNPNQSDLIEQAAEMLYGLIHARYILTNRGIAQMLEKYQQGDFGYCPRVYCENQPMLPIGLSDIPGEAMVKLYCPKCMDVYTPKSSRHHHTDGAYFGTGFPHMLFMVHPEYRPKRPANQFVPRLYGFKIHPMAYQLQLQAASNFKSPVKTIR

A further experiment concerns the target Casein kinase II (Homo sapiens, UniProt P19784+P67870+P68400). Briefly: Inhibition of CK2 using RRRADDSDDDDD as substrate after 30 mins by PKLight assay. In kind it is protein-complex assay.
Experiment [2] deals with Jurkat. Briefly: Inhibition of heat shock-induced HSP70 expression in human Jurkat cells at 145 uM treated 2 hrs before beat shock challenge measured after 8 hrs by Western blotting. In kind it is functional, cell-based. In a few lines: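 Jurkat cells (low basal HSP70) got 145 μM compound or DMSO vehicle for 2 h, then a 30 min 43 °C heat shock and 8 h recovery at 37 °C. HSP70 and actin were read by Western blot. Controls were unheated cells and heated cells with no additive.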

Experiment [3] deals with Jurkat. Briefly: Binding affinity to quercetin binding protein in human Jurkat cells at 150 uM after 30 mins followed by denaturing wash by SDS-PAGE based pull down assay in presence of heat shock. In kind it is cell-based.
Experiment [4] relates to Jurkat. Briefly: Binding affinity to quercetin binding protein in human Jurkat cells at 150 uM followed by UV irradiation for 30 mins with Wood's glass filtered medium pressure mercury arc light before cell lysis measured after denaturing wash by SDS-PAGE based pull down assay. A digest of the protocol:
(§1)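 Jurkat cells were grown in RPMI with 10% FBS (about 15×10^6 cells) and treated 2 h with 150 μM BioQ in 3% aqueous DMSO. They were heat-shocked at 43 °C for 30 min, recovered 1 h at 37 °C, and UV-irradiated (320–400 nm, peak 365 nm, 30 min, 4 °C) before or after sonication lysis. Streptavidin-agarose capture ran 1 h. Beads were washed ≥3× with lysis buffer or 2% SDS Tris pH 7.4, boiled, run on 12% SDS-PAGE and silver-stained.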

For experiment [5], the target named is T1, Ubiquitin-like modifier-activating enzyme 1 (Homo sapiens) (UniProt P22314).
T1 sequence (whole entry): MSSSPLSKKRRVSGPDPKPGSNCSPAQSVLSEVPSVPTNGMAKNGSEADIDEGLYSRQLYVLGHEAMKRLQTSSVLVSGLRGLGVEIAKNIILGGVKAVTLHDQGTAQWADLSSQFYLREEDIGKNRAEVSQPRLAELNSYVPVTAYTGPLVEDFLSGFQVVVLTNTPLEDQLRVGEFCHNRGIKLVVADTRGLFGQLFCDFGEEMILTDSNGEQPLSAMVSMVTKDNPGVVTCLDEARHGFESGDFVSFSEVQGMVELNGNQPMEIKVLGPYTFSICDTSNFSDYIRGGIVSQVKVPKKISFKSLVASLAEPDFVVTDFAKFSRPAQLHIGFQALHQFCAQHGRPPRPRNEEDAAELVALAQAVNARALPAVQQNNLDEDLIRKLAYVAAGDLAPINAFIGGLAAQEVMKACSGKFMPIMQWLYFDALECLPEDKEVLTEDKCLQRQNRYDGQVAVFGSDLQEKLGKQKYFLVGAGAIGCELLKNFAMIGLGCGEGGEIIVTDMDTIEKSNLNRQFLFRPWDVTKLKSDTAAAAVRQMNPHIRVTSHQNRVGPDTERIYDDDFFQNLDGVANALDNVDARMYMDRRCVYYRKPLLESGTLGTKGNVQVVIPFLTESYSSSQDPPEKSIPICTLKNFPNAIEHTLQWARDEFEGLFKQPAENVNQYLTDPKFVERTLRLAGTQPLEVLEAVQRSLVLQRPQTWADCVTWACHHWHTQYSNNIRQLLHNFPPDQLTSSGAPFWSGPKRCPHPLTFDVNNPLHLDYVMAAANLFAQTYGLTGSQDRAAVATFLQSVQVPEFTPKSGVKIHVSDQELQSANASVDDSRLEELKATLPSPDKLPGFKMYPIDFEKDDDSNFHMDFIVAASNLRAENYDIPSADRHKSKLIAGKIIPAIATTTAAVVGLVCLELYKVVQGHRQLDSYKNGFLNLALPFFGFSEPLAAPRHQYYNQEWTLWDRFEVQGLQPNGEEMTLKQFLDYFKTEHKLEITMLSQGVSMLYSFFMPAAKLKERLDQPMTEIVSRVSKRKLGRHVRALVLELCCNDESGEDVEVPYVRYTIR
Description: Binding affinity to UBA1 in human Jurkat cells at 150 uM followed by UV irradiation for 30 mins with Wood's glass filtered medium pressure mercury arc light prior to cell lysis measured after denaturing wash by LC-MS/MS based pull down assay. A digest of the protocol:
(§2)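 Silver-stained bands from cells irradiated before lysis were excised, destained, reduced with 10 mM DTT, alkylated with 50 mM iodoacetamide and digested with trypsin overnight. Peptides were extracted in 1% TFA/50% acetonitrile. Nano-C18 LC used a 2–50% acetonitrile gradient with 0.1% formic acid over 50 min at 260 nL/min, followed by MS/MS identification.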

The target in experiment [6] is Heat shock protein HSP 90-alpha (Homo sapiens) (UniProt P07900). Briefly: Binding affinity to HSP90AA1 in human Jurkat cells at 150 uM followed by UV irradiation for 30 mins with Wood's glass filtered medium pressure mercury arc light prior to cell lysis measured after denaturing wash by SDS-PAGE based pull down assay. A digest of the protocol: as §1
Experiment [7] has as its target Heat shock-related 70 kDa protein 2 (Homo sapiens) (UniProt P54652). Briefly: Binding affinity to HSPA2 in human Jurkat cells at 150 uM followed by UV irradiation for 30 mins with Wood's glass filtered medium pressure mercury arc light prior to cell lysis measured after denaturing wash by SDS-PAGE based pull down assay. In a few lines: as §1
Experiment [8] concerns the target Eukaryotic translation initiation factor 3 subunit F (Homo sapiens) (UniProt O00303). Briefly: Binding affinity to EIF3F in human Jurkat cells at 150 uM followed by UV irradiation for 30 mins with Wood's glass filtered medium pressure mercury arc light prior to cell lysis measured after denaturing wash by SDS-PAGE based pull down assay. A digest of the protocol: as §1

In experiment [9] the target is Heat shock-related 70 kDa protein 2 (Homo sapiens) (UniProt P54652). Description: Binding affinity to HSPA2 in human Jurkat cells at 150 uM followed by UV irradiation for 30 mins with Wood's glass filtered medium pressure mercury arc light prior to cell lysis measured after denaturing wash by LC-MS/MS based pull down assay. A digest of the protocol: as §2
Chain of Heat shock-related 70 kDa protein 2 (Homo sapiens) (P54652 whole entry): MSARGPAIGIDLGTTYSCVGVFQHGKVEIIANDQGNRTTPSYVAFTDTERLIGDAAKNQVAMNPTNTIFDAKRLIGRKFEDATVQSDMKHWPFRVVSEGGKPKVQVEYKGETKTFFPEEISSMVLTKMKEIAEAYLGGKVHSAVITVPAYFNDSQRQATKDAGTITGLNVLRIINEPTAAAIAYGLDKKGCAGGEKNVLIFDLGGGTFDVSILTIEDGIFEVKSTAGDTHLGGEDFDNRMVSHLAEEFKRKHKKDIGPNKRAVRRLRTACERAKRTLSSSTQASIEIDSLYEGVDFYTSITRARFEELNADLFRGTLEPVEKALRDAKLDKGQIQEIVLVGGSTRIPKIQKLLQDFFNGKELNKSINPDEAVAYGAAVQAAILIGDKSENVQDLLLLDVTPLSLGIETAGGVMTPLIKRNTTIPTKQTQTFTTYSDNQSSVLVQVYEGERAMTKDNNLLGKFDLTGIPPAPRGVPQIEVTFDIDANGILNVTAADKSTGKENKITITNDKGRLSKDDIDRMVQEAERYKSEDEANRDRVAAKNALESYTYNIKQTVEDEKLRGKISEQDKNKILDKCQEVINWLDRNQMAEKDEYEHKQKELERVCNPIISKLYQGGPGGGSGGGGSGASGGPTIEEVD
Experiment [10] concerns the target Actin, cytoplasmic 1 (Homo sapiens) (UniProt P60709). Briefly: Binding affinity to ACTB in human Jurkat cells at 150 uM followed by UV irradiation for 30 mins with Wood's glass filtered medium pressure mercury arc light prior to cell lysis measured after denaturing wash by LC-MS/MS based pull down assay. In a few lines:
as §2

The source made the active and inactive calls. The calls are words filed in the database; no cut-off is given here.

Chain of Casein kinase II (P67870 whole entry): as the sequence (P67870 whole entry) above
Chain of Casein kinase II (P68400 whole entry): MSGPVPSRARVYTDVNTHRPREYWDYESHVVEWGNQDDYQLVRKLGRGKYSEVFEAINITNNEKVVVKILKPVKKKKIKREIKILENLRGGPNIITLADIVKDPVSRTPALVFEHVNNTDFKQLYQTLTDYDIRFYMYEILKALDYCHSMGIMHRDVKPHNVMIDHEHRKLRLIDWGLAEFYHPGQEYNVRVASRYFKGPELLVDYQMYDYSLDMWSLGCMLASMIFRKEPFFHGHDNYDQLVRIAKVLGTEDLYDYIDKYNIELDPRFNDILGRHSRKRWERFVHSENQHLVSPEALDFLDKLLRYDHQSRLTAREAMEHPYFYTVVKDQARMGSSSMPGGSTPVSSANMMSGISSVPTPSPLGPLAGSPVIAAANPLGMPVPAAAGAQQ
Chain of Casein kinase II (P19784 whole entry): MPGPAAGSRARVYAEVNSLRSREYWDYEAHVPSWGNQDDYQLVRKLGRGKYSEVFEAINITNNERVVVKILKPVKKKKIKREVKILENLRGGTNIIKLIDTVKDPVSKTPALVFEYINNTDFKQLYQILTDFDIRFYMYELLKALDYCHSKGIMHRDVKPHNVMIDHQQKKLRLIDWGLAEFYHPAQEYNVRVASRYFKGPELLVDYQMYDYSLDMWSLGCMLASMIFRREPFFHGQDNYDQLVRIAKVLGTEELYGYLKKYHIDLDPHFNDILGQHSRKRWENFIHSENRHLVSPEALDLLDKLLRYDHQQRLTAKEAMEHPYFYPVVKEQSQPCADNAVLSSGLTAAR
Chain of Eukaryotic translation initiation factor 3 subunit F (Homo sapiens) (O00303 whole entry): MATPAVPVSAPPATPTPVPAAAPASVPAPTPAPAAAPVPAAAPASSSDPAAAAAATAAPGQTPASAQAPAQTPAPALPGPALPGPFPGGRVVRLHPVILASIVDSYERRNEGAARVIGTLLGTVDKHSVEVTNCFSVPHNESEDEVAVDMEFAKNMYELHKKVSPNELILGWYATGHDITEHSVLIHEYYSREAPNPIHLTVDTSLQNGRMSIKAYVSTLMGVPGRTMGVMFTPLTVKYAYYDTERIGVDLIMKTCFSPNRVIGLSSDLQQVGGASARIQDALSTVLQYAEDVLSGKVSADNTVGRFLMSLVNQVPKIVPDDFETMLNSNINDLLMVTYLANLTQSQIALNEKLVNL

Take `O=C(CCCC[C@@H]1SC[C@@H]2NC(=O)N[C@@H]21)NCCOCCOCCNC(=O)COc1cc(O)c2c(=O)c(O)c(-c3ccc(O)c(O)c3)oc2c1`: the outcome (in [1]; in the experiment on Jurkat [3]; with Jurkat [4]; in experiment [5]; in experiment [6]; in experiment [7]) was Active. Moreover, the result in experiment [8], in [9] and in [10] was Active. Half-maximal inhibition on Casein kinase II (IC50) was put at 3.2 µM. For the same compound, the inhibition result in the experiment with Jurkat [2] was “Active”.
